Measured values taken from ChEMBL document CHEMBL1121573, “2-(Aminomethyl)phenols, a new class of saluretic agents. 1. Effects of nuclear substitution” (J Med Chem, 1980).
“And” between values parts separate entries of the source, which are not always exact repeats. Equal values may be shown once.

Key:
Rattus norvegicus [1] = species on record: Rattus norvegicus; assay: Time taken for the decrease in arterial pressure was measured; format: functional, Artery
Canis familiaris [2] = assay: Oral diuretic activity was evaluated by measuring Cl- excretion in dog at 0.625 mg/kg after ip administration; format: ADME, organism-based, Canis lupus familiaris, Urine; design: dose 0.625 mg/kg, route intraperitoneal; conditions: in vivo
Rattus norvegicus [3] = assay: Maximum fall in mean arterial blood pressure was measured in SH rats when compound was administered at […] mg/kg perorally; format: functional; conditions: route oral
Canis familiaris [4] = assay: Compound administered intravenously was evaluated for salidiuretic activity measured as sodium ion excretion in Dog; format: ADME, organism-based, Canis lupus familiaris, Urine; design: unit not given beside the values; conditions: in vivo, iv
Method in brief: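 Conditioned female mongrel dogs, postabsorptive, water-loaded (500 mL po) 1 h before sodium pentobarbital anesthesia (30 mg/kg iv). Bladder catheter; creatinine 4 g sc; phosphate–mannitol buffer pH 7.4 infused (3.0 mL/min) throughout. […] Urine Na+ measured; response scored 0–6.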

Canis familiaris [5] = assay: Oral diuretic activity was evaluated by measuring Na+ excretion in dog at 2 mg/kg after […]; format: ADME, organism-based, Canis lupus familiaris, Urine; design: dose 2 mg/kg; conditions: in vivo
Method in brief: (§1)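 Dogs; spontaneous urine was pooled with bladder urine drained by catheter at the end of 6 h. Urine volume was measured, and aliquots were assayed for Na+, K+ and Cl− by standard methods. Values are geometric means, expressed as mequiv over 0–6 h.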

Rattus norvegicus [6] = assay: Oral diuretic activity was evaluated by measuring K+ excretion in Rat at 3 mg/kg after po administration; conditions: in vivo
Rattus norvegicus [7] = assay: Oral diuretic activity was evaluated by measuring Cl- excretion in Rat at 81 mg/kg after ip administration; format: ADME, organism-based, Urine; design: dose 81 mg/kg, route intraperitoneal; conditions: in vivo
Canis familiaris [8] = assay: Oral diuretic activity was evaluated by measuring K+ excretion in dog at 0.625 mg/kg after […]; format: ADME, organism-based, Canis lupus familiaris, Urine; design: dose 0.625 mg/kg; conditions: in vivo
Method in brief: (§2)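 Spontaneous urine was pooled with bladder urine collected by catheterization at 6 h. Volume was measured and Na+, K+ and Cl− were determined by standard methods. Values are geometric means.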

Canis familiaris [9] = assay: Oral diuretic activity was evaluated by measuring K+ excretion in dog at 2 mg/kg after ip administration; format: ADME, organism-based, Canis lupus familiaris, Urine; design: dose 2 mg/kg, route intraperitoneal; conditions: in vivo; method in brief: as §2
Canis familiaris [10] = assay: Oral diuretic activity was evaluated by measuring K+ excretion in dog at 0.312 mg/kg after ip administration; format: ADME, organism-based, Canis lupus familiaris, Urine; design: dose 0.312 mg/kg, route intraperitoneal; conditions: in vivo
Canis familiaris [11] = assay: Oral diuretic activity was evaluated by measuring K+ excretion in dog at 5 mg/kg after ip administration; format: ADME, organism-based, Canis lupus familiaris, Urine; design: dose 5 mg/kg, route intraperitoneal; conditions: in vivo; method in brief: as §2
Canis familiaris [12] = assay: Oral diuretic activity was evaluated by measuring Na+ excretion in dog at 0.312 mg/kg after ip administration; format: ADME, organism-based, Canis lupus familiaris, Urine; design: dose 0.312 mg/kg, route intraperitoneal; conditions: in vivo; method in brief: as §2
Canis familiaris [13] = assay: Oral diuretic activity was evaluated by measuring Na+ excretion in dog at 5 mg/kg after ip administration; format: ADME, organism-based, Canis lupus familiaris, Urine; design: dose 5 mg/kg; conditions: in vivo; method in brief: as §1
Rattus norvegicus [14] = assay: Compound administered orally was evaluated for salidiuretic activity measured as sodium ion excretion in Rat; format: ADME, organism-based, Urine; conditions: in vivo, po
Method in brief: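 Female Charles-River rats (150–170 g), overnight on sugar diet with water ad libitum. Compound dissolved in DMF, diluted with water containing Tween 80 (final 4% DMF), given po in 5.0 mL; concurrent vehicle placebo. Three rats per metabolism cage; 0–5 h urine analysed for Na+, K+, Cl-. Values: mequiv × 100 per cage, geometric means of three cages per dose; scored 0–6 by Na+.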

Canis familiaris [15] = assay: Oral diuretic activity was evaluated by measuring Cl- excretion in dog at 2 mg/kg after ip administration; format: ADME, organism-based, Canis lupus familiaris, Urine; design: dose 2 mg/kg, route intraperitoneal; conditions: in vivo
Canis familiaris [16] = assay: Oral diuretic activity was evaluated by measuring Cl- excretion in dog at 0.312 mg/kg after ip administration; format: ADME, organism-based, Canis lupus familiaris, Urine; design: dose 0.312 mg/kg, route intraperitoneal; conditions: in vivo
Rattus norvegicus [17] = assay: Maximum fall in mean arterial blood pressure was measured in SH rats when compound was administered at 0.312 mg/kg perorally; format: functional; conditions: route oral
Canis familiaris [18] = assay: Oral diuretic activity was evaluated by measuring Na+ excretion in dog at 0.625 mg/kg after ip administration; format: ADME, organism-based, Canis lupus familiaris, Urine; design: dose 0.625 mg/kg, route intraperitoneal; conditions: in vivo; method in brief: as §2
Rattus norvegicus [19] = assay: Oral diuretic activity was evaluated by measuring Cl- excretion in Rat at 3 mg/kg after ip administration; format: ADME, organism-based, Urine; design: dose 3 mg/kg, route intraperitoneal; conditions: in vivo
Rattus norvegicus [20] = assay: Maximum fall in mean arterial blood pressure was measured in SH rats when compound was administered at 0.078 mg/kg perorally; format: functional; conditions: route oral
Rattus norvegicus [21] = assay: Oral diuretic activity was evaluated by measuring Cl- excretion in Rat at 27 mg/kg after ip administration; format: ADME, organism-based, Urine; design: dose 27 mg/kg, route intraperitoneal; conditions: in vivo
Canis familiaris [22] = assay: Oral diuretic activity was evaluated by measuring Cl- excretion in dog at 5 mg/kg after ip administration; format: ADME, organism-based, Canis lupus familiaris, Urine; design: dose 5 mg/kg, route intraperitoneal; conditions: in vivo

CC(C)(C)c1cc(I)c(O)c(CN)c1.Cl
Duration (Rattus norvegicus [1]): 18 h and >24 h | Diuretic activity (Canis familiaris [2]): 30.3 | MAP (Rattus norvegicus [3]): 38 mmHg | Diuretic activity (Canis familiaris [4]): 6 | Diuretic activity (Canis familiaris [5]): 44.9 | Diuretic activity (Rattus norvegicus [6]): 0.51 | Diuretic activity (Rattus norvegicus [7]): 4.89 | Diuretic activity (Canis familiaris [8]): 5.1 | Diuretic activity (Canis familiaris [9]): 9.3 | Diuretic activity (Canis familiaris [10]): 4.34 | Diuretic activity (Canis familiaris [11]): 9.9 | Diuretic activity (Canis familiaris [12]): 13.76 | Diuretic activity (Canis familiaris [13]): 56.8 | Diuretic activity (Rattus norvegicus [14]): 6 | Diuretic activity (Canis familiaris [15]): 57 | Diuretic activity (Canis familiaris [16]): 19.28 | MAP (Rattus norvegicus [17]): 26 mmHg | Diuretic activity (Canis familiaris [18]): 22.3 | Diuretic activity (Rattus norvegicus [19]): 2.11 | MAP (Rattus norvegicus [20]): 16 mmHg | Diuretic activity (Rattus norvegicus [21]): 4.35 | Diuretic activity (Canis familiaris [22]): 69.6
